From PubChem BioAssay come the findings set out here.

Test [1] in a line: Her2 expression decrease, cell viability multiplex – SKBR3 breast tumor cells, AlphaScreen, ATP viability, primary screen (AID 461;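 active = Her2 level under about 52% in both replicate screens, with viability over 70% of control, limit read from the data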;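 as to Her2 level: lower value means less Her2 protein in the cells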;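 as to viability: percent of carrier control wells set as 100% viability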). The following applies: SKBR3 Her2 protein level, 18-24 h, measured here: SKBR3 viability, ATP luminescence, at 10 µM. A general note: Alpha assays give light when donor and acceptor beads are brought close together.
In test [2] the target is Receptor tyrosine-protein kinase erbB-2 (Homo sapiens) (UniProt P04626). The description is as above. The following applies: 18-24 h, at 10 µM, stronger effect = lower value.
Test [3] can be described thus: reduced viability of SK-BR-3 breast cancer cells – cell-based, 24 h, human, pilot screen (AID 572).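 Also: compound exposure lasted between 18 and 24 h rather than exactly 24 h; 100% = carrier-treated control wells.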 The following applies: SK-BR-3 viability, CellTiter-Glo luminescence, at 10 µM, stronger effect = lower value.
The nature of test [4]: HUVEC growth inhibition – cell-based, human, primary screen (AID 575;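 active = viability at or below 30% in both replicate assays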;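 also: 100% = median of untreated cell wells with 0.1% DMSO on each plate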). The following applies: HUVEC proliferation, CellTiter-Glo luminescence, 72 h; at 10 µM; stronger effect = lower value. Summed up:
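material = primary HUVEC, no more than 12 passages | input = 1250 cells per well | controls = vehicle and MePR control wells | measured by = CTG luminescence | times = 72 h compound incubation | format = collagen-coated 384-well format | read-out = % viability vs DMSO wells | doses = single 10 µM dose, 0.1% DMSO, from 5x medium stock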
In general terms: ATP-based viability assays read luminescence as a measure of living cells.

Test [5] can be described thus: H69AR cell proliferation blockers – human, duplicate replicates, primary screen (AID 580;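 active = viability at or under a set limit in both replicates, limit being median viability minus 3 SD, cut at about 48% in these data, passing the limit was not always enough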;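 also: 100% = mean luminescence of untreated wells and 0% = no signal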). The following applies: H69AR lung tumor cells viability, ATP luminescence, 72 h; at 10 µM; stronger effect = lower value.
The nature of test [6]: MRP1 drug-resistance reversers in H69AR cells – cell-based, doxorubicin co-treatment, pilot screen (AID 601;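 active = viability loss from added drug above about 55%, and viability with drug at most 40%, in both replicates, limit read from the data, passing the limit was not always enough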). The following applies: CellTiter-Glo, 72 h, at 10 µM; for differential viability (reversal): stronger effect = higher value.
A short description of test [7]: yeast transport mutant growth inhibition pilot in 384-well plates, post-Golgi transport modulator project (AID 636; in the data active = inhibition above about 31%). The following applies: absorbance 615 nm, about 18 h, stronger effect = higher value.
The nature of test [8]: growth suppression of yeast trafficking mutant, preliminary HTS, modulators of trafficking downstream of Golgi apparatus project, 1536-format plate, OD 615 nm (AID 637; in the data active = inhibition above about 30%). The following applies: yeast transport mutant growth, absorbance 615 nm, 18 h; stronger effect = higher value.
The mark [9] stands for this setting: H69AR cells + 2 uM doxorubicin, measured here: viability with 2 uM doxorubicin, stronger effect = lower value.
The mark [10] stands for this setting: H69AR cells, compound alone cytotoxicity.

Usually viability stands for a read-out of living cells in per cent, often relative to untreated cells. The inhibition is the change of the read-out against control, counted positive when it falls.

Activity calls are given as the source filed them.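 The calls were made as follows, unless noted: active = viability at or below 10% of carrier control in both of two separate runs; inconclusive = viability at or below 10% in only one of the two runs; inactive = the rest.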

Receptor tyrosine-protein kinase erbB-2 (Homo sapiens), sequence (P04626 whole entry, looked up): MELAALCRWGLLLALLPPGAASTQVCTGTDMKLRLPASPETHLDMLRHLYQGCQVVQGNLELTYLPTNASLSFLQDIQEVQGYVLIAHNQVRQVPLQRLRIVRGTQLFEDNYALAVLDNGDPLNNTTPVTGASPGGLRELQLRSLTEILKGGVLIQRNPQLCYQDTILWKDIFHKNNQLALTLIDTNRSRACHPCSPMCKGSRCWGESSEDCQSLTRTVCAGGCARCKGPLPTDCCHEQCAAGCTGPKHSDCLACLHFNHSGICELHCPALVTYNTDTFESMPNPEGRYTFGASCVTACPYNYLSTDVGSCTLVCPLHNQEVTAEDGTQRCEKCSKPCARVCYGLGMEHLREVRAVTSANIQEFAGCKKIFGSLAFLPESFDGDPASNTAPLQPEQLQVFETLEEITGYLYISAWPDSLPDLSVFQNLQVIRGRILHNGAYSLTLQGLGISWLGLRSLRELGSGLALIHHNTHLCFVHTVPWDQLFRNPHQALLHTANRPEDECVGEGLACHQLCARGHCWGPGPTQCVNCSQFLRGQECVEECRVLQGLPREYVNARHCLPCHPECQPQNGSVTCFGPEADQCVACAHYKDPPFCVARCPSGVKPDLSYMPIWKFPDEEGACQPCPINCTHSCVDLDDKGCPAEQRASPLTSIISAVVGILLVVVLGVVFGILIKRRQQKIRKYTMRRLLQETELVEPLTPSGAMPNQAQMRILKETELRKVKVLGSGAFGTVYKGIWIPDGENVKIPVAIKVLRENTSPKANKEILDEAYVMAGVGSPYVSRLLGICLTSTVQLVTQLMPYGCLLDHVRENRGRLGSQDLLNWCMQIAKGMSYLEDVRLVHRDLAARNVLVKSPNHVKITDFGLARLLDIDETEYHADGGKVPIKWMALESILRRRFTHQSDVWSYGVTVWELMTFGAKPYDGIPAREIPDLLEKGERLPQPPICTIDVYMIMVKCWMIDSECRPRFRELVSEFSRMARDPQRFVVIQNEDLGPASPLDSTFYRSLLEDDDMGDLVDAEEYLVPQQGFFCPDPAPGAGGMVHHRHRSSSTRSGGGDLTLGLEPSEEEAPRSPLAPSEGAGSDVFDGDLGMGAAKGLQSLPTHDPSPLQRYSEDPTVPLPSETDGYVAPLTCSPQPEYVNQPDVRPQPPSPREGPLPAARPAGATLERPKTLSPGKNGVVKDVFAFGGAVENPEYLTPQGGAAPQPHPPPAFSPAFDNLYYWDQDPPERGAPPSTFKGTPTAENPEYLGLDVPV

For the molecule `COc1ccc(CCNC(=O)C2CC(=O)N(c3ccccc3)C2)cc1OC` (stereo not given), the viability in test [1] is 124%; in test [3], 124% (inactive); in test [4], 89.7% (inactive); in test [5], 91.5% (inactive); in test [6] (setting [9]), 90%; in test [6] (setting [10]) it was 91.5%. For the same molecule, in test [2], the Her2 level was 99.5% (inactive). Besides, the differential viability (reversal) in test [6] (H69AR cells + 2 uM doxorubicin) is 1.51% (inactive). The inhibition in test [7] was -2.47% (inactive); in test [8], -1.8% (inactive).
Regarding `O=C(NCC(=O)N(c1ccc2c(c1)OCCO2)C(C(=O)NC1CCCC1)c1ccco1)c1ccco1` (stereo not given), the viability was 92% in test [1]; 92% (inactive) in test [3]; 97.2% (inactive) in test [4]; 92.1% (inactive) in test [5]; 78.7% in test [6] (setting [9]); 92.1% in test [6] (setting [10]). Also, in test [2], the Her2 level was 102% (inactive). In addition, the differential viability (reversal) in test [6] (H69AR cells + 2 uM doxorubicin) is 13.4% (inactive). Further, the inhibition in test [7] was -4.53% (inactive); in test [8], -9.05% (inactive).
Consider `O=C(CSc1nnc(CNC(=O)c2cccs2)o1)Nc1cccc(C(F)(F)F)c1`, for which the viability is 83.5% in test [1]; 83.5% (inactive) in test [3]; 82.7% (inactive) in test [4]; 92.8% (inactive) in test [5]; 90.9% in test [6] (setting [9]); 92.8% in test [6] (setting [10]). In addition, the Her2 level in test [2] was 98.5% (inactive). Moreover, the differential viability (reversal) in test [6] (H69AR cells + 2 uM doxorubicin) was 1.86% (inactive). For the same molecule, the inhibition in test [7] was -0.13% (inactive); in test [8], -7% (inactive).
On to `CN(C)C(=O)N1CCCC(C(=O)NCc2ccccc2)C1` (stereo not given), for which the viability in test [1] was 89%; in test [3], 89% (inactive); in test [4] it was 102% (inactive); in test [5], 87.8% (inactive); in test [6] (setting [9]) it was 107%; in test [6] (setting [10]), 87.8%. Further, the Her2 level in test [2] was 92% (inactive). Moreover, the differential viability (reversal) in test [6] (H69AR cells + 2 uM doxorubicin) is -18.9% (inactive). Besides, the inhibition in test [7] was 1.92% (inactive); in test [8], 4.5% (inactive).
As to `O=c1ccc2cc3c([nH]c4ccc(Br)cc43)oc-2c1O`, the viability in test [1] was 146%; in test [3], 146% (inactive); in test [4], 91.7% (inactive); in test [5], 78.3% (inactive); in test [6] (setting [9]) it was 82.1%; in test [6] (setting [10]), 78.3%. In addition, in test [2], the Her2 level is 87% (inactive). In addition, the differential viability (reversal) in test [6] (H69AR cells + 2 uM doxorubicin) is -3.78% (inactive). Besides, the inhibition in test [7] was -4.16% (inactive); in test [8], -3.81% (inactive).
As to `O=C1c2ccccc2C(O)(Cc2ccccc2)N1Cc1ccco1` (stereo not given), the viability in test [1] was 88.5%; in test [3], 88.5% (inactive); in test [4], 89% (inactive); in test [5] it was 95.7% (inactive); in test [6] (setting [9]), 85.6%; in test [6] (setting [10]) it was 95.7%. Moreover, the Her2 level in test [2] was 104% (inactive). For the same molecule, the differential viability (reversal) in test [6] (H69AR cells + 2 uM doxorubicin) was 10.1% (inactive). The figures for the inhibition in test [7] and in test [8] were -2.37% (inactive) and -9.19% (inactive), respectively.
Consider `COC(=O)c1c(C)oc2ccc(NS(=O)(=O)c3cccs3)cc12`, for which the viability in test [1] was 106%; in test [3], 106% (inactive); in test [4], 59% (inactive); in test [5], 78.9% (inactive); in test [6] (setting [9]) it was 101%; in test [6] (setting [10]), 78.9%. For the same molecule, the Her2 level in test [2] is 94.5% (inactive). Further, in test [6] (H69AR cells + 2 uM doxorubicin), the differential viability (reversal) is -21.9% (inactive). Besides, the inhibition in test [7] is -1.32% (inactive); in test [8], 5.9% (inactive).
For `COC(=O)c1ccccc1NC(=O)Cn1ccnc1`, the viability is 110% in test [1]; 110% (inactive) in test [3]; 80.8% (inactive) in test [4]; 97.7% (inactive) in test [5]; 101% in test [6] (setting [9]); 97.7% in test [6] (setting [10]). For the same molecule, in test [2], the Her2 level was 88.5% (inactive). Further, the differential viability (reversal) in test [6] (H69AR cells + 2 uM doxorubicin) is -3.07% (inactive). Further, the figures for the inhibition in test [7] and in test [8] were -2.3% (inactive) and 1.11% (inactive), respectively.
For `COc1ccc(Cl)cc1N1CC(c2nc3ccccc3[nH]2)CC1=O` (stereo not given), the viability in test [1] is 97.5%; in test [3], 97.5% (inactive); in test [4] it was 98% (inactive); in test [5], 104% (inactive); in test [6] (setting [9]), 96.3%; in test [6] (setting [10]), 104%. Further, the Her2 level in test [2] is 104% (inactive). In addition, the differential viability (reversal) in test [6] (H69AR cells + 2 uM doxorubicin) was 7.82% (inactive). Further, the figures for the inhibition in test [7] and in test [8] were -3.21% (inactive) and 2.17% (inactive), respectively.
With `CC(=O)c1cccc(S(=O)(=O)N2CCC(n3nnc4cc(F)ccc43)CC2)c1`, the viability in test [1] was 88%; in test [3], 88% (inactive); in test [4], 92.9% (inactive); in test [5], 93.9% (inactive); in test [6] (setting [9]), 85.8%; in test [6] (setting [10]) it was 93.9%. The Her2 level in test [2] was 92.5% (inactive). The differential viability (reversal) in test [6] (H69AR cells + 2 uM doxorubicin) is 8.11% (inactive). The inhibition was -5.14% (inactive) in test [7] and -2.62% (inactive) in test [8].
In the case of `CSc1nc(C)c(C(=O)Nc2ccccc2)c(C)c1C#N`, the viability in test [1] is 100%; in test [3], 100% (inactive); in test [4], 91.7% (inactive); in test [5] it was 94.2% (inactive); in test [6] (setting [9]), 87.6%; in test [6] (setting [10]), 94.2%. In test [2], the Her2 level is 76% (inactive). In test [6] (H69AR cells + 2 uM doxorubicin), the differential viability (reversal) was 6.57% (inactive). In addition, the inhibition in test [7] is -5.87% (inactive); in test [8], -3.39% (inactive).
For the molecule `CCCSc1nc2c(c(=O)[nH]c(=O)n2C)n1CCc1ccccc1`, the viability in test [1] is 89.5%; in test [3], 89.5% (inactive); in test [4], 83.8% (inactive); in test [5], 86.8% (inactive); in test [6] (setting [9]), 96.6%; in test [6] (setting [10]), 86.8%. Moreover, the Her2 level in test [2] was 92% (inactive). Also, in test [6] (H69AR cells + 2 uM doxorubicin), the differential viability (reversal) is -9.79% (inactive). For the same molecule, the inhibition is -7.47% (inactive) in test [7] and 7.42% (inactive) in test [8].
As to `CCOC(=O)CSc1nc2cc(C(=O)NCc3ccco3)ccc2c(=O)n1C1CCCCC1`, the viability was 112% in test [1]; 112% (inactive) in test [3]; 91.7% (inactive) in test [4]; 89.8% (inactive) in test [5]; 87.3% in test [6] (setting [9]); 89.8% in test [6] (setting [10]). Also, the Her2 level in test [2] is 83.5% (inactive). Also, the differential viability (reversal) in test [6] (H69AR cells + 2 uM doxorubicin) was 2.55% (inactive). Moreover, the values for the inhibition in test [7] and in test [8] were -4.53% (inactive) and 0.33% (inactive), respectively.
For `O=C(CSc1nnc(CNC(=O)c2cccs2)o1)NCCc1ccccc1`, the viability was 104% in test [1]; 104% (inactive) in test [3]; 92.4% (inactive) in test [4]; 101% (inactive) in test [5]; 98.6% in test [6] (setting [9]); 101% in test [6] (setting [10]). In addition, the Her2 level in test [2] was 103% (inactive). Further, in test [6] (H69AR cells + 2 uM doxorubicin), the differential viability (reversal) is 2.05% (inactive). Also, the inhibition was -0.9% (inactive) in test [7] and -3% (inactive) in test [8].
Regarding `O=C(CSc1nnc(Cc2ccccc2)n1C1CCCCC1)N1CCOCC1`, the viability in test [1] was 92.5%; in test [3] it was 92.5% (inactive); in test [4], 97.9% (inactive); in test [5] it was 95.6% (inactive); in test [6] (setting [9]), 89.2%; in test [6] (setting [10]), 95.6%. Besides, the Her2 level in test [2] is 110% (inactive). The differential viability (reversal) in test [6] (H69AR cells + 2 uM doxorubicin) was 6.44% (inactive). For the same molecule, the results for the inhibition in test [7] and in test [8] were -3.03% (inactive) and -3.97% (inactive), respectively.
